Measured values reported in publication PMC8248332 (Chembiochem, 2021).
Square brackets hold non-standard residues; d marks the D form. Peptide text beside a SMILES is read from it. pS = N[C@@H](COP(=O)(O)O)C(=O)O

Columns and labels:
[1] = biological target: 14‐3‐3ζ; settings: CRaf and the isomer 14‐3‐3ζ; Molzan et al.; cited from earlier work
[2] = biological target: T1, 14‐3‐3σ (Homo sapiens, UniProt P31947); experiment: Isothermal titration calorimetry; format: binding; settings: dissolved CRaf (1 mM) into 14‐3‐3σ (50 μM), HEPES 25 mM pH 7.4, 25 °C
T1 sequence (P31947 1-248): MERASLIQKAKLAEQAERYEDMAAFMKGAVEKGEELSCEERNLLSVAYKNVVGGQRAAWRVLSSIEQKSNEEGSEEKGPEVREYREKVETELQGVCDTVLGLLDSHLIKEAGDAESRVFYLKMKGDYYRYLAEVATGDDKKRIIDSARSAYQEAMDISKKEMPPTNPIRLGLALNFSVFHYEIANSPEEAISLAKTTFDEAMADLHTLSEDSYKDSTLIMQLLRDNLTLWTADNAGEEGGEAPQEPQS
Procedure, shortened: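 14-3-3σ purified by size-exclusion chromatography (20 mM Tris-HCl pH 7.5, 150 mM NaCl, 2 mM DTT), then dialysed into 25 mM HEPES pH 7.4. Cell held 300 μL protein. First injection 0.4 μL, mixing time 0.8 s, 180 s between injections. Enthalpy per injection versus peptide:protein molar ratio fitted sigmoidally; inflection point gives N, slope there gives KD.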

CC(C)C[C@H](NC(=O)[C@H](CO)NC(=O)CNC(=O)[C@H](CCC(=O)O)NC(=O)[C@H](CO)NC(=O)[C@H](CS)NC(=O)[C@@H]1CCCN1C(=O)[C@H](CO)NC(=O)[C@H](CO)NC(=O)[C@@H](NC(=O)[C@H](CC(N)=O)NC(=O)[C@H](Cc1ccccc1)NC(=O)[C@@H](NC(=O)[C@H](Cc1ccccc1)NC(=O)[C@H](C)NC(=O)[C@H](Cc1c[nH]cn1)NC(=O)[C@@H]1CCCN1C(=O)[C@@H](NC(=O)[C@H](COP(=O)(O)O)NC(=O)[C@H](Cc1ccc(O)cc1)NC(=O)[C@H](CCCNC(=N)N)NC(=O)[C@H](Cc1c[nH]cn1)NC(=O)[C@@H](N)CCC(N)=O)[C@@H](C)O)[C@@H](C)O)[C@@H](C)O)C(=O)N[C@@H](CO)C(=O)N[C@@H](CCC(N)=O)C(=O)N[C@@H](CCCNC(=N)N)C(=O)N[C@@H](CCC(N)=O)C(=O)N[C@@H](CCCNC(=N)N)C(=O)N[C@@H](CO)C(=O)N[C@H](C(=O)N[C@@H](COP(=O)(O)O)C(=O)N[C@H](C(=O)N1CCC[C@H]1C(=O)N[C@@H](CC(N)=O)C(=O)N[C@H](C(=O)N[C@@H](Cc1c[nH]cn1)C(N)=O)C(C)C)[C@@H](C)O)[C@@H](C)O [CRaf] (H-QHRY[pS]TPHAFTFNTSSPCSEGSLSQRQRST[pS]TPNVH-NH2)
Kd [1]: 80 nM
binding ratio from ITC (peptide/protein), N [2]: 0.84±0.01
